Reference: ChEMBL document CHEMBL1133667, “A structure-affinity relationship study on derivatives of N-[2-[4-(4-Chlorophenyl)piperazin-1-yl]ethyl]-3-methoxybenzamide, a high-affinity and selective D(4) receptor ligand” (J Med Chem, 2000)

Legend:
[1] = biological target: T1, Adrenergic receptor alpha-1 (Rattus norvegicus) (UniProt P15823+P23944+P43140); test: (§1) Tested in vitro for % inhibition against alpha-1 adrenergic receptor; type: protein assay; parameters: concentration or dose not given beside the values; conditions: concentration not given here
Summary of the method: (§2)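 Drug at 10^-5–10^-11 M, 50 min at 25 °C. Filtered on GF/B filters presoaked in 0.5% polyethylenimine. Nonspecific binding with 1 µM prazosin. Percentage inhibition of specific binding reported at the stated concentration.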

[2] = biological target: T2, Adrenergic receptor alpha-1 (Rattus norvegicus, UniProt P15823+P23944+P43140); test: In vitro binding affinity towards alpha-1 adrenergic receptor by using [3H]prazosin in rat brain cortex membranes.; type: cell membranes
T2 sequence (P15823 whole entry): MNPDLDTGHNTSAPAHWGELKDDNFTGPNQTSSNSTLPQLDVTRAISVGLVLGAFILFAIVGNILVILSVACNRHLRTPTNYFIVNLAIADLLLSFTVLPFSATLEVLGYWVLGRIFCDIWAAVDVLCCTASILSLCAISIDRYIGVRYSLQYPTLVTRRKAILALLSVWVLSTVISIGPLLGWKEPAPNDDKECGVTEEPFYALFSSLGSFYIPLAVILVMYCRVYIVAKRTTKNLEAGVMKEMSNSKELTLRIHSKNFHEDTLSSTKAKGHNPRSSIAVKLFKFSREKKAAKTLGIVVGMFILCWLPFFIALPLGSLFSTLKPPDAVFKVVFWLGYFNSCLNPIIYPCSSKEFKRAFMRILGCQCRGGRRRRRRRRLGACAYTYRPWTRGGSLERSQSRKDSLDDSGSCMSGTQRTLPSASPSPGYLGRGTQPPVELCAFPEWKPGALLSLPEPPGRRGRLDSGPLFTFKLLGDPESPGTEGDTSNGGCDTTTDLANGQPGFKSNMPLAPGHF
T2 sequence (P23944 whole entry): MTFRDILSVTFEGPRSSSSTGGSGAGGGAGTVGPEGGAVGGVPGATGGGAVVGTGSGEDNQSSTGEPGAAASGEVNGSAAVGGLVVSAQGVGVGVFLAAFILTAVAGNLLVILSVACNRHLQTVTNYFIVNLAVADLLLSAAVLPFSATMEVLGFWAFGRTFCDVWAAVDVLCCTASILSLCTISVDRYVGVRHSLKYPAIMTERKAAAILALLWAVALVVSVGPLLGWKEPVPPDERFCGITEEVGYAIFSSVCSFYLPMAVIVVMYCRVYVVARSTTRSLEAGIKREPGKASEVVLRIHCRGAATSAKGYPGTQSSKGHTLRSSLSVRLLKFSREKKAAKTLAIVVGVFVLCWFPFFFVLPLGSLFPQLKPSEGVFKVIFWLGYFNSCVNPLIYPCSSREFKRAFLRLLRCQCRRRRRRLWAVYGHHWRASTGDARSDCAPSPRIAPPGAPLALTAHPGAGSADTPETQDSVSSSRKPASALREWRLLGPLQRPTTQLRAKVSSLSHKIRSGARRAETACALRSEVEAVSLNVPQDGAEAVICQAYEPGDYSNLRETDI
T2 sequence (P43140 whole entry): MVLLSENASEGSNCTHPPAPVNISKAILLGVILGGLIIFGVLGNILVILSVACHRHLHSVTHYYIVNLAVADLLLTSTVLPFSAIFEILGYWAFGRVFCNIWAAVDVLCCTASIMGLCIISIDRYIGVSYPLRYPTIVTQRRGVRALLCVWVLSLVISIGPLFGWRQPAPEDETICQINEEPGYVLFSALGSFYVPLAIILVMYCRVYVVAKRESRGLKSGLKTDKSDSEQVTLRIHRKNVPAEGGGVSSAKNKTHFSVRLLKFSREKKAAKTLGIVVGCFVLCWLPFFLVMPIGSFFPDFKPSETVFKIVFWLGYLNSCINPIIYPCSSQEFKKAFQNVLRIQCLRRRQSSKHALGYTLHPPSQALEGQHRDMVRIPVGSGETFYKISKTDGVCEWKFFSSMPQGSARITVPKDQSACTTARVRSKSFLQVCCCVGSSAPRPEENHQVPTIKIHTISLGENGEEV

D(4) dopamine receptor = biological target: T3, D(4) dopamine receptor (Homo sapiens, UniProt P21917); test: In vitro binding affinity at human Dopamine receptor D4.4 by [3H]YM-09151-2 displacement.
T3 sequence (P21917 whole entry): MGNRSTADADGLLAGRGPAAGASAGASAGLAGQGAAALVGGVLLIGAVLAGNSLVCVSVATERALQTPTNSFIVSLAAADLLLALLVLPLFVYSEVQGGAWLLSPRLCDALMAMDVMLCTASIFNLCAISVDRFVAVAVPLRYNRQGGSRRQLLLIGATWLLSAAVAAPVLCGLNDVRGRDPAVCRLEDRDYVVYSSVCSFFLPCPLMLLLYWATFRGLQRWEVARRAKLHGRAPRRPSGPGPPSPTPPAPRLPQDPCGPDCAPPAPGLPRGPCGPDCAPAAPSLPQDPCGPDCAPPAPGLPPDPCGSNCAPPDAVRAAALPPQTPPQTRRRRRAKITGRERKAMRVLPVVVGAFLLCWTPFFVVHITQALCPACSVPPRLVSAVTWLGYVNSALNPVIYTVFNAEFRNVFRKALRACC

D(2) dopamine receptor [3] = biological target: T4, D(2) dopamine receptor (Homo sapiens, UniProt P14416); test: In vitro binding affinity at human Dopamine receptor D2 (long) by [3H]spiroperidol displacement.
[4] = biological target: T5, 5-hydroxytryptamine receptor 1A (Rattus norvegicus, UniProt P19327); test: In vitro binding affinity at 5-hydroxytryptamine receptor 1A receptor in rat hippocampal membranes by [3H]8-OH-DPAT displacement.; type: cell membranes, Hippocampus
T5 sequence (P19327 whole entry): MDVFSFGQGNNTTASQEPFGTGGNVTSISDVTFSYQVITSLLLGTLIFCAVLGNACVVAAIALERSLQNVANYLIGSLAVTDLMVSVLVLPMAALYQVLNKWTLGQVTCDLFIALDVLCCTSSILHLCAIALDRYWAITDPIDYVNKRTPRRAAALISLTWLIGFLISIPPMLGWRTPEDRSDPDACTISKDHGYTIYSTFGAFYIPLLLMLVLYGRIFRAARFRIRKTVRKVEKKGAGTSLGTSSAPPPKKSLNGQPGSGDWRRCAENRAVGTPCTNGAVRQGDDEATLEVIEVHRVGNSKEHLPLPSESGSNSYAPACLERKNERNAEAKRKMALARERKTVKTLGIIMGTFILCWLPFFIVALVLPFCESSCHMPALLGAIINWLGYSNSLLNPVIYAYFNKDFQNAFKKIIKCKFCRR

[5] = biological target: T1, Adrenergic receptor alpha-1 (Rattus norvegicus); test: Tested in vitro for %inhibition against alpha-1 adrenergic receptor; type: protein assay; conditions: concentration not given here; summary of the method: as §2
D(2) dopamine receptor [6] = biological target: T4, D(2) dopamine receptor; test: In vitro binding affinity towards human Dopamine receptor D2L, using [3H]spiroperidol radioligand in Sf9 baculovirus expression.
[7] = biological target: T1, Adrenergic receptor alpha-1 (Rattus norvegicus); test: as §1; type: protein assay; conditions: concentration not given here; summary of the method: as §2
[8] = biological target: T6, 5-hydroxytryptamine receptor 1A (Rattus norvegicus) (UniProt P19327); test: Tested in vitro for % inhibition against (serotonin)5-HT 1A receptor.; conditions: concentration not given here
T6 sequence (whole entry): T5 sequence (P19327 whole entry)

T4 sequence (P14416 whole entry): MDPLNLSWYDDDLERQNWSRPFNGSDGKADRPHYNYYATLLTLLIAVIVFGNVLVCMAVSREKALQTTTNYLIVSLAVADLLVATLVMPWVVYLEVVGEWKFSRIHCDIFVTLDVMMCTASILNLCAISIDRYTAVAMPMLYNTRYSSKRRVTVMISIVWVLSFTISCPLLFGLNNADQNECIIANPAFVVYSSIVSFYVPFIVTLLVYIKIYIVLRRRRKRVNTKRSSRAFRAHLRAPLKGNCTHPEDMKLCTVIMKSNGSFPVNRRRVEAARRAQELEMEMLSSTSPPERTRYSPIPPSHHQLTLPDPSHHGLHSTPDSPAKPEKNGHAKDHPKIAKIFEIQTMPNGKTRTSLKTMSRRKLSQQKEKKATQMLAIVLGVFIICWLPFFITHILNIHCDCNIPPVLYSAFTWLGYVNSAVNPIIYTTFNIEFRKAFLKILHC

inhibition [1] | Ki [2] | Ki (D(4) dopamine receptor) | Ki (D(2) dopamine receptor [3]) | Ki [4] | Ki (D(2) dopamine receptor [6]) | SMILES | inhibition [5] | inhibition [7] | inhibition [8]
34% | > 850 nM | 416 nM | 3400 nM | 105 nM |  | COc1cccc2c1CCCC2CCCN1CCN(c2ccc(Cl)cc2)CC1 (stereo unspecified) |  |  | 
 | 678 nM | 280 nM | > 850 nM | 45 nM |  | COc1cccc(C(=O)CCCCCN2CCN(c3ccc(Cl)cc3)CC2)c1 |  |  | 
 | 303 nM | 42 nM | 282 nM | 859 nM |  | COc1cccc(NC(=O)CCN2CCN(c3ccc(Cl)cc3)CC2)c1 |  |  | 
27% | > 850 nM | 32 nM | 3180 nM | 821 nM |  | COc1cccc2c1CCCC2NCCN1CCN(c2ccc(Cl)cc2)CC1.Cl.Cl (stereo unspecified) |  |  | 
 | 146 nM | 21 nM | > 850 nM | 37 nM |  | COc1cccc(C(=O)CCCCN2CCN(c3ccc(Cl)cc3)CC2)c1 |  |  | 
33% | > 850 nM | 141 nM | 3960 nM | 11 nM |  | COc1ccc2c(c1)C(=O)N(CCN1CCN(c3ccc(Cl)cc3)CC1)CC2 |  |  | 
 | 631 nM | 42 nM |  | 451 nM | 3170 nM | COc1cccc2c1CCN(CCN1CCN(c3ccc(Cl)cc3)CC1)C2=O |  |  | 
19% | > 850 nM | 391 nM | 980 nM | 708 nM |  | COc1ccc2c(c1)C(CCCN1CCN(c3ccc(Cl)cc3)CC1)CCC2 (stereo unspecified) |  |  | 
 | 908 nM | 4 nM | 2550 nM | 183 nM |  | COc1cccc(C(=O)CCCN2CCN(c3ccc(Cl)cc3)CC2)c1 |  |  | 

SMILES | inhibition [1] | Ki [2] | Ki (D(4) dopamine receptor) | Ki (D(2) dopamine receptor [3]) | Ki [4] | Ki (D(2) dopamine receptor [6]) | inhibition [5] | inhibition [7] | inhibition [8]
COc1cccc(CCCCN2CCN(c3ccc(Cl)cc3)CC2)c1 |  | > 850 nM | 204 nM | 2740 nM | 514 nM |  | 25% |  | 
COc1ccc2c(c1)C(NCCN1CCN(c3ccc(Cl)cc3)CC1)CCC2 (stereo unspecified) | 37% | > 850 nM | 46 nM | 262 nM | > 850 nM |  |  |  | 
COc1cccc(CNCCN2CCN(c3ccc(Cl)cc3)CC2)c1 | 12% | > 850 nM | 23 nM | 5000 nM | > 850 nM |  |  |  | 
COc1cccc(C(=O)N(C)CCN2CCN(c3ccc(Cl)cc3)CC2)c1 |  | > 850 nM | 180 nM | > 850 nM | > 850 nM |  |  | 22% | 18%
